Our source for the IC50, Ratio IC50 and inhibition values is ChEMBL document CHEMBL4257478, “Design, synthesis and evaluation of (R)-3-(7-(methyl(7H-pyrrolo[2,3-d]pyrimidin-4-yl)amino)-5-azaspiro[2.4]heptan-5-yl)-3-oxopropanenitrile as a JAK1-selective inhibitor” (Medchemcomm, 2018).

Test [1] deals with Tyrosine-protein kinase JAK2 (Homo sapiens, UniProt O60674). As to the kind of experiment: Inhibition of human JAK2 using KTFCGTPEYLAPEVRREPRILSEEEQEMFRDFDYIADWC as substrate after 40 mins in presence of [gamma-33P-ATP] by scintillation counting method.
Sequence of Tyrosine-protein kinase JAK2 (O60674 whole entry): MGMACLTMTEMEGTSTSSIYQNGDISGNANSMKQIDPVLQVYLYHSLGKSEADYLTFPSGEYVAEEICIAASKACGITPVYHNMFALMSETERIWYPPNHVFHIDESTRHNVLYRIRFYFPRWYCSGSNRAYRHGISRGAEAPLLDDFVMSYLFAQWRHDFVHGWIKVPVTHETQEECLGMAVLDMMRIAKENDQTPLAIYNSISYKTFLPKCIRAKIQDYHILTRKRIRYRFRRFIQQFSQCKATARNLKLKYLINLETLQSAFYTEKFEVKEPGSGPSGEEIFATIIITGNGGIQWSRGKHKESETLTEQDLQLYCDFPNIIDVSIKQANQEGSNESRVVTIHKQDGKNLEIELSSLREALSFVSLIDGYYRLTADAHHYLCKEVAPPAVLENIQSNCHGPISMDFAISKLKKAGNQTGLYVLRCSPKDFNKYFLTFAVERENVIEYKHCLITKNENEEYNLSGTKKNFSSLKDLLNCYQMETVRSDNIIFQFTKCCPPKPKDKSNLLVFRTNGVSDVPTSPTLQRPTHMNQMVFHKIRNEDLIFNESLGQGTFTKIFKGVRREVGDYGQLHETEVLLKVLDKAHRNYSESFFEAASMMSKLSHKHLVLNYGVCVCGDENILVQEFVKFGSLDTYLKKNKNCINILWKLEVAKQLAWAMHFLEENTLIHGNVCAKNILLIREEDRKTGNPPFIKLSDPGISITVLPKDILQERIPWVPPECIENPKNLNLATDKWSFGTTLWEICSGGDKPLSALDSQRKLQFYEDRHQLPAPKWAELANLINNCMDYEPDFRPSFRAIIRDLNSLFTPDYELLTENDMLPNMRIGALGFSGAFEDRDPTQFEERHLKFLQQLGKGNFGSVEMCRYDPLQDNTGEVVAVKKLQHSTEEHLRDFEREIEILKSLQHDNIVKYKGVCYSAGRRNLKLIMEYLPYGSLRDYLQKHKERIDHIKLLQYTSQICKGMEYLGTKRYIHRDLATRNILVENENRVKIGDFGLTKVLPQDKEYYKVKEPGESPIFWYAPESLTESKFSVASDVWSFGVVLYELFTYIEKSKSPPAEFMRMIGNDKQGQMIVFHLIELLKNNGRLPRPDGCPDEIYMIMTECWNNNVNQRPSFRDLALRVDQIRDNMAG
The next test is filed under the species Homo sapiens. The test can be described thus: Selectivity index, ratio of IC50 for human JAK2 to IC50 for human JAK1. The method in brief:
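Kinase activity assays run as a commercial service at Km ATP; IC50 values fitted from concentration-response data; ratio of JAK2 to JAK1 IC50.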

Test [2] concerns the target T1, Tyrosine-protein kinase JAK1 (Homo sapiens, UniProt P23458). The test can be described thus: Inhibition of human JAK1 using GEEPLYWSFPAKKK as substrate after 40 mins in presence of [gamma-33P-ATP] by scintillation counting method.
Test [3] has as its target T1, Tyrosine-protein kinase JAK1. As to the kind of experiment: Inhibition of human JAK1 at 1 uM using GEEPLYWSFPAKKK as substrate after 40 mins in presence of [gamma-33P-ATP] by scintillation counting method relative to control.

T1 sequence (P23458 whole entry): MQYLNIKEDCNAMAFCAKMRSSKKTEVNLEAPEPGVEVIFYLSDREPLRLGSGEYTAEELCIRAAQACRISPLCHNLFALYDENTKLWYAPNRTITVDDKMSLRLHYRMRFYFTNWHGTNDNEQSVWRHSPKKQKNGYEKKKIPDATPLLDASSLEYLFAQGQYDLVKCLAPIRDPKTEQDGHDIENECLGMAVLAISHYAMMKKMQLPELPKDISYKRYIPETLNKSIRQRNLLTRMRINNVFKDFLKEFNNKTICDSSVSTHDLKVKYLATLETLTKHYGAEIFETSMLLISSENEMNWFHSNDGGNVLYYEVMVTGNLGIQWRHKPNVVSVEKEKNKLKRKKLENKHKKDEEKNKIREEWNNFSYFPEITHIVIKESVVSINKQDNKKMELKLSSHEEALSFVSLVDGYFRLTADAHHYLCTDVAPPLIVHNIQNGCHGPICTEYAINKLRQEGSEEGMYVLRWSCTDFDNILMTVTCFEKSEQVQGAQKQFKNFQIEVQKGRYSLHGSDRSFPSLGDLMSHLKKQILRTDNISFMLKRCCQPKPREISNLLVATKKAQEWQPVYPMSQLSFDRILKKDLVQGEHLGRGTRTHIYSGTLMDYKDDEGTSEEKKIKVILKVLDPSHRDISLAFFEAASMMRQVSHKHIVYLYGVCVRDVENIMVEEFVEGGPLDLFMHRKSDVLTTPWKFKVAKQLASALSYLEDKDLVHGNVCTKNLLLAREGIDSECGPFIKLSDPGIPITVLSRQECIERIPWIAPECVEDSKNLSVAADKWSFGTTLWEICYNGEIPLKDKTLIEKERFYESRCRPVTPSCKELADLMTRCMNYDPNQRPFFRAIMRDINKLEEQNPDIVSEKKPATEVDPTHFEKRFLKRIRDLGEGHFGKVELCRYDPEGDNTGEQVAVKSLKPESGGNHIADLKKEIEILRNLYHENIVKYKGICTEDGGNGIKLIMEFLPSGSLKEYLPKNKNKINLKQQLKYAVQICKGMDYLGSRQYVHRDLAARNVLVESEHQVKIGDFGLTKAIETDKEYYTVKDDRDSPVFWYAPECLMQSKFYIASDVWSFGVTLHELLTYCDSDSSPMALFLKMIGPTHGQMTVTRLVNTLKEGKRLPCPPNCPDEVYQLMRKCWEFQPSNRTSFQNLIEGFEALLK

On to `CCCS(=O)(=O)N1C[C@H](N(C)c2ncnc3[nH]ccc23)C2(CC2)C1`, for which the IC50 (as a rule, the concentration needed to halve the response being measured) in test [1] was found to be 36 nM; in test [2], 6.9 nM. The Ratio IC50 in the test filed under Homo sapiens worked out at 5.2.
Take `CN(c1ncnc2[nH]ccc12)[C@H]1CN(C(=O)Nc2ccccc2)CC12CC2`: the IC50 stood at 420 nM in test [1] and 12 nM in test [2]. The Ratio IC50 in the test filed under Homo sapiens stood at 35.
The matching figures for `CN(c1ncnc2[nH]ccc12)[C@H]1CN(S(=O)(=O)c2ccc([N+](=O)[O-])cc2)CC12CC2`: 30 nM, 6.3 nM and 4.8.
As for `CN(c1ncnc2[nH]ccc12)[C@H]1CN(S(=O)(=O)c2ccc(F)cc2)CC12CC2`, the IC50 in test [1] is 50 nM; in test [2], 9.4 nM. The Ratio IC50 in the test filed under Homo sapiens was 5.3.
As for `Cc1ccc(NC(=O)N2C[C@H](N(C)c3ncnc4[nH]ccc34)C3(CC3)C2)cc1Cl`, the IC50 stood at 1300 nM in test [1] and 85 nM in test [2]. In addition, the Ratio IC50 in the test filed under Homo sapiens was determined as 15.
Consider `CN(c1ncnc2[nH]ccc12)[C@H]1CN(C(=O)NC2CCCCC2)CC12CC2`, for which the IC50 came to 4400 nM in test [1] and 69 nM in test [2]. In the test listed under Homo sapiens, the Ratio IC50 is 64.
With `CN(c1ncnc2[nH]ccc12)[C@@H]1CCCN(C(=O)CC#N)C1`, the inhibition (commonly the share of the control response that was lost under treatment) in test [3] worked out at 99%.
As for `CC(C)C(=O)N1C[C@H](N(C)c2ncnc3[nH]ccc23)C2(CC2)C1`, the figures for the IC50 in test [1] and in test [2] were 2800 nM and 170 nM, respectively. For the same compound, the Ratio IC50 in the test filed under Homo sapiens is 16.
With `CN(c1ncnc2[nH]ccc12)[C@H]1CN(Cc2ccccc2)CC12CC2`, the IC50 in test [1] came out at 98000 nM; in test [2] it was 120 nM. In addition, the Ratio IC50 in the test listed under Homo sapiens is 820.
Taken in the same sequence, the figures for `CN(c1ncnc2[nH]ccc12)[C@H]1CN(C(=O)Nc2ccccc2-c2ccccc2)CC12CC2` were 9100 nM, 1500 nM and 6.1.
Take `CN(c1ncnc2[nH]ccc12)[C@H]1CN(C(=O)c2ccc(C#N)cc2)CC12CC2`: the IC50 in test [1] turned out to be 4500 nM; in test [2] it was 190 nM. The Ratio IC50 in the test filed under Homo sapiens came to 24.
The matching figures for `CN(c1ncnc2[nH]ccc12)[C@H]1CN(C(=O)C2CC2)CC12CC2`: 1200 nM, 170 nM and 7.1.
The matching figures for `CC(C)CC(=O)N1C[C@H](N(C)c2ncnc3[nH]ccc23)C2(CC2)C1`: 1100 nM, 77 nM and 14.
The matching figures for `CN(c1ncnc2[nH]ccc12)[C@H]1CN(C(=O)CN=[N+]=[N-])CC12CC2`: 250 nM, 21 nM and 12.
With `CN(c1ncnc2[nH]ccc12)[C@H]1CN(C(=O)c2ccccc2)CC12CC2`, the IC50 came to 6300 nM in test [1] and 150 nM in test [2]. In addition, the Ratio IC50 in the test filed under Homo sapiens was found to be 42.
As to `CN(c1ncnc2[nH]ccc12)[C@H]1CN(C(=O)Nc2ccc(Cl)c(Cl)c2)CC12CC2`, the figures for the half-maximal inhibitory concentration (IC50) in test [1] and in test [2] were 1300 nM and 40 nM, respectively. Further, the Ratio IC50 in the test listed under Homo sapiens was 33.
For the compound `CNC(=O)CC(=O)N1C[C@H](N(C)c2ncnc3[nH]ccc23)C2(CC2)C1`, the IC50 was 13000 nM in test [1] and 670 nM in test [2]. Besides, in the test filed under Homo sapiens, the Ratio IC50 is 19.
On to `CN(c1ncnc2[nH]ccc12)[C@H]1CN(S(=O)(=O)c2ccc3ccccc3c2)CC12CC2`, for which the IC50 in test [1] was determined as 150 nM; in test [2] it was 17 nM. Further, the Ratio IC50 in the test listed under Homo sapiens was found to be 8.8.
On to `CN(c1ncnc2[nH]ccc12)[C@H]1CN(S(=O)(=O)N2CCOCC2)CC12CC2`, for which the IC50 in test [1] was determined as 260 nM; in test [2], 31 nM. In the test filed under Homo sapiens, the Ratio IC50 came to 8.4.
For the compound `CN(c1ncnc2[nH]ccc12)[C@H]1CN(C(=O)Nc2ccc(Cl)cc2Cl)CC12CC2`, the IC50 amounted to 4700 nM in test [1] and 120 nM in test [2]. In the test filed under Homo sapiens, the Ratio IC50 was 39.
Consider `CN(c1ncnc2[nH]ccc12)[C@H]1CN(S(=O)(=O)c2ccccc2F)CC12CC2`, for which the IC50 was 97 nM in test [1] and 13 nM in test [2]. In the test listed under Homo sapiens, the Ratio IC50 was found to be 7.5.
On to `CN(c1ncnc2[nH]ccc12)[C@H]1CN(S(=O)(=O)c2cccc([N+](=O)[O-])c2)CC12CC2`, for which the IC50 was 5.5 nM in test [1] and 1.4 nM in test [2]. Besides, the Ratio IC50 in the test filed under Homo sapiens stood at 3.9.
Taken in the same sequence, the figures for `CN(c1ncnc2[nH]ccc12)[C@H]1CN(S(=O)(=O)c2ccccc2)CC12CC2` were 51 nM, 9 nM and 5.7.
Turning to `CC(=O)NCC(=O)N1C[C@H](N(C)c2ncnc3[nH]ccc23)C2(CC2)C1`, the IC50 came out at 16000 nM in test [1] and 520 nM in test [2]. Also, the Ratio IC50 in the test filed under Homo sapiens amounted to 31.
As to `CN(c1ncnc2[nH]ccc12)[C@H]1CN(C(=O)c2cccnc2)CC12CC2`, the IC50 in test [1] worked out at 7800 nM; in test [2] it was 160 nM. Moreover, in the test filed under Homo sapiens, the Ratio IC50 came out at 49.
For the compound `CCCCNC(=O)N1C[C@H](N(C)c2ncnc3[nH]ccc23)C2(CC2)C1`, the results for the IC50 in test [1] and in test [2] were 2800 nM and 75 nM, respectively. Moreover, in the test listed under Homo sapiens, the Ratio IC50 is 37.
As for `CCN1C[C@H](N(C)c2ncnc3[nH]ccc23)C2(CC2)C1`, the IC50 in test [1] worked out at 30000 nM; in test [2] it was 1400 nM. The Ratio IC50 in the test filed under Homo sapiens is 21.
Taken in the same sequence, the figures for `CN(c1ncnc2[nH]ccc12)[C@H]1CN(S(=O)(=O)c2ccccc2C#N)CC12CC2` were 480 nM, 50 nM and 9.6.
Take `CN(c1ncnc2[nH]ccc12)[C@H]1CN(C(=O)c2ccccc2C(F)(F)F)CC12CC2`: the values for the IC50 in test [1] and in test [2] were 9100 nM and 500 nM, respectively. Besides, in the test filed under Homo sapiens, the Ratio IC50 turned out to be 18.
The matching figures for `CN(c1ncnc2[nH]ccc12)[C@H]1CN(S(=O)(=O)c2ccc(C(F)(F)F)cc2)CC12CC2`: 1400 nM, 16 nM and 88.
Taken in the same sequence, the figures for `CCCCN1C[C@H](N(C)c2ncnc3[nH]ccc23)C2(CC2)C1` were 15000 nM, 230 nM and 65.
For the compound `CN(c1ncnc2[nH]ccc12)[C@H]1CN(C(=O)c2ccncc2)CC12CC2`, the IC50 in test [1] stood at 6500 nM; in test [2] it was 140 nM. In the test listed under Homo sapiens, the Ratio IC50 worked out at 46.
Consider `CC(C)S(=O)(=O)N1C[C@H](N(C)c2ncnc3[nH]ccc23)C2(CC2)C1`, for which the IC50 is 130 nM in test [1] and 20 nM in test [2]. Further, the Ratio IC50 in the test listed under Homo sapiens came out at 6.5.
Taken in the same sequence, the figures for `CN(c1ncnc2[nH]ccc12)[C@H]1CN(C(=O)Nc2cccc(Cl)c2Cl)CC12CC2` were 1300 nM, 74 nM and 18.
On to `CC(=O)N1CCC(C(=O)N2C[C@H](N(C)c3ncnc4[nH]ccc34)C3(CC3)C2)CC1`, for which the IC50 amounted to 2500 nM in test [1] and 180 nM in test [2]. Also, the Ratio IC50 in the test filed under Homo sapiens was 14.
In the case of `CN(c1ncnc2[nH]ccc12)[C@H]1CN(C(=O)c2cccc(C(F)(F)F)c2)CC12CC2`, the IC50 in test [1] was 11000 nM; in test [2], 420 nM. Besides, in the test listed under Homo sapiens, the Ratio IC50 came to 26.
As for `COc1ccc(S(=O)(=O)N2C[C@H](N(C)c3ncnc4[nH]ccc34)C3(CC3)C2)cc1`, the IC50 in test [1] was 180 nM; in test [2] it was 9.3 nM. Further, the Ratio IC50 in the test filed under Homo sapiens stood at 19.
Consider `CN(c1ncnc2[nH]ccc12)[C@H]1CN(C(=O)Nc2ccc(F)cc2)CC12CC2`, for which the figures for the IC50 in test [1] and in test [2] were 1000 nM and 23 nM, respectively. The Ratio IC50 in the test listed under Homo sapiens came out at 43.
With `CN(c1ncnc2[nH]ccc12)[C@H]1CN(C(=S)CC#N)CC12CC2`, the IC50 in test [1] amounted to 160 nM; in test [2] it was 20 nM. Also, the Ratio IC50 in the test filed under Homo sapiens was 8.
The matching figures for `CN(c1ncnc2[nH]ccc12)[C@H]1CN(S(=O)(=O)c2ccc(C#N)cc2)CC12CC2`: 1100 nM, 9.8 nM and 110.
With `CN(c1ncnc2[nH]ccc12)[C@H]1CN(C(=S)Nc2cc(C(F)(F)F)cc(C(F)(F)F)c2)CC12CC2`, the IC50 in test [1] came out at 11000 nM; in test [2], 470 nM. Also, the Ratio IC50 in the test listed under Homo sapiens came out at 23.
Taken in the same sequence, the figures for `CN(c1ncnc2[nH]ccc12)[C@H]1CN(C(=O)c2cccc(C#N)c2)CC12CC2` were 7400 nM, 100 nM and 74.
For `CN(c1ncnc2[nH]ccc12)[C@H]1CN(C(=O)Nc2cc(Cl)ccc2Cl)CC12CC2`, the values for the IC50 in test [1] and in test [2] were 2800 nM and 54 nM, respectively. Also, the Ratio IC50 in the test filed under Homo sapiens amounted to 52.
In the case of `CN(c1ncnc2[nH]ccc12)[C@H]1CN(S(=O)(=O)c2ccccc2[N+](=O)[O-])CC12CC2`, the figures for the IC50 in test [1] and in test [2] were 470 nM and 26 nM, respectively. Besides, the Ratio IC50 in the test filed under Homo sapiens was found to be 18.
Taken in the same sequence, the figures for `CC(C)COC(=O)N1C[C@H](N(C)c2ncnc3[nH]ccc23)C2(CC2)C1` were 1200 nM, 34 nM and 35.
Consider `CN(c1ncnc2[nH]ccc12)[C@H]1CN(C(=O)c2ccco2)CC12CC2`, for which the IC50 in test [1] is 930 nM; in test [2], 53 nM. Also, the Ratio IC50 in the test filed under Homo sapiens amounted to 18.
Regarding `Cc1cccc(S(=O)(=O)N2C[C@H](N(C)c3ncnc4[nH]ccc34)C3(CC3)C2)c1`, the IC50 came to 66 nM in test [1] and 12 nM in test [2]. Moreover, the Ratio IC50 in the test listed under Homo sapiens is 5.5.
The matching figures for `CN(c1ncnc2[nH]ccc12)[C@H]1CN(S(=O)(=O)N2CCCCC2)CC12CC2`: 150 nM, 15 nM and 10.
Taken in the same sequence, the figures for `CN(c1ncnc2[nH]ccc12)[C@H]1CN(S(=O)(=O)c2cccc(F)c2)CC12CC2` were 8.4 nM, 2.8 nM and 3.
